The record followed here is ChEMBL document CHEMBL1649328, “Assessment of pandemic and seasonal influenza A (H1N1) virus susceptibility to neuraminidase inhibitors in three enzyme activity inhibition assays” (Antimicrob Agents Chemother, 2010).

Test [1] relates to Influenza A virus. Briefly: Antiviral activity against influenza A (A/North Carolina/01/2009 (H1N1)) virus harboring neuraminidase H275Y mutant after 30 mins by NA-star substrate based chemiluminescent assay. The test is classed as functional, organism-based. A digest of the protocol: (§1)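 Titrated virus in NA-Star buffer (26 mM MES, 4 mM CaCl2, pH 6.0) was preincubated with ten half-log inhibitor dilutions (0.03–1,000 nM final) for 30 min at 37°C, then with substrate for 30 min at room temperature. Accelerator solution was added and luminescence read for 0.1 s. IC50 came from a Vmax·[1−x/(K+x)] fit, mean of ≥3 experiments.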

The subject of test [2] is Influenza A virus. Briefly: Antiviral activity against influenza A (A/Osaka/180/2009 (H1N1)) virus harboring neuraminidase H275Y mutant after 30 mins by NA-star substrate based chemiluminescent assay. The test is classed as functional, organism-based. The method, boiled down:
as §1

The test system of test [3] is Influenza A virus. Briefly: Antiviral activity against influenza A (A/Washington/29/2009 (H1N1)) virus harboring neuraminidase H275Y mutant after 30 mins by NA-star substrate based chemiluminescent assay. Format: functional, organism-based. A digest of the protocol:
as §1

For test [4], the system named is Influenza A virus. The experiment in a line: Antiviral activity against influenza A (A/Hong Kong/2369/2009 (H1N1)) virus harboring neuraminidase H275Y mutant after 30 mins by NA-star substrate based chemiluminescent assay. The test is classed as functional, organism-based. The method, boiled down:
as §1

In test [5] the test system is Influenza A virus. The experiment in a line: Antiviral activity against influenza A (A/Singapore/57/2009 (H1N1)) virus harboring neuraminidase H275Y mutant after 30 mins by NA-star substrate based chemiluminescent assay. The test is classed as functional, organism-based. A digest of the protocol:
as §1

Test [6] concerns Influenza A virus. The experiment in a line: Antiviral activity against influenza A (A/Montana/02/2009 (H1N1)) virus harboring neuraminidase H275Y mutant after 30 mins by MUNANA substrate based fluorometric assay. The test is classed as functional, organism-based. A digest of the protocol: (§2)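 Fluorometric NA inhibition with MUNANA (100 μM final). Titrated virus in NA-Star buffer (26 mM MES, 4 mM CaCl2, pH 6.0) was preincubated with ten half-log inhibitor dilutions (0.03–1,000 nM final) for 30 min at 37°C, then with substrate for 30 min at 37°C. The reaction was stopped with 0.1 M glycine in 25% ethanol, pH 10.7, and 4-methylumbelliferone was read at ex 365/em 450 nm. IC50 came from a Vmax·[1−x/(K+x)] fit, mean of ≥3 experiments.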

For test [7], the system named is Influenza A virus. The experiment in a line: Antiviral activity against influenza A (A/Washington/29/2009 (H1N1)) virus harboring neuraminidase H275Y mutant after 30 mins by MUNANA substrate based fluorometric assay. Format: functional, organism-based. The method, boiled down: as §2
Test [8] relates to Influenza A virus. The experiment in a line: Antiviral activity against influenza A (A/Hong Kong/2369/2009 (H1N1)) virus harboring neuraminidase H275Y mutant after 30 mins by MUNANA substrate based fluorometric assay. The test is classed as functional, organism-based. The method, boiled down:
as §2

Test [9] has as its system Influenza A virus. The experiment in a line: Antiviral activity against influenza A (A/Washington/29/2009 (H1N1)) virus harboring neuraminidase H275Y mutant after 16 to 18 hrs by fetuin substrate based colorimetric assay. The test is classed as functional, organism-based. The method, boiled down:
(§3)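 Colorimetric NA inhibition with fetuin substrate. Virus was diluted in NA-Star buffer (26 mM MES, 4 mM CaCl2, pH 6.0) to give OD549 of 0.4–0.8 after 18 h. It was preincubated with ten half-log inhibitor dilutions (0.03–1,000 nM final) for 1 h at 37°C, then with fetuin (5.5 mg/ml final) for 16–18 h at 37°C. Released sialic acid was read at 549 nm after periodate/TBA reaction and butanol extraction. IC50 came from a Vmax·[1−x/(K+x)] fit, mean of ≥2 experiments.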

In test [10] the test system is Influenza A virus. The experiment in a line: Antiviral activity against influenza A (A/Hong Kong/2369/2009 (H1N1)) virus harboring neuraminidase H275Y mutant after 16 to 18 hrs by fetuin substrate based colorimetric assay. Format: functional, organism-based. A digest of the protocol:
as §3

The subject of test [11] is Influenza A virus. Briefly: Antiviral activity against influenza A (A/Singapore/57/2009 (H1N1)) virus harboring neuraminidase H275Y mutant after 16 to 18 hrs by fetuin substrate based colorimetric assay. The test is classed as functional, organism-based. The method, boiled down: as §3
For test [12], the system named is Influenza A virus. Briefly: Ratio of IC50 for influenza A (A/North Carolina/02/2009 (H1N1)) virus harboring neuraminidase H275Y mutant to IC50 for influenza A (A/Washington/10/2008 (H1N1)) virus expressing wild type enzyme expressing wild type enzyme by NA-star substrate based chemiluminescent assay. The test is classed as functional.
The subject of test [13] is Influenza A virus. Briefly: Ratio of IC50 for influenza A (A/New York/18/2009 (H1N1)) virus harboring neuraminidase H275Y mutant to IC50 for influenza A (A/Washington/10/2008 (H1N1)) virus expressing wild type enzyme by NA-star substrate based chemiluminescent assay. The test is classed as functional.
Test [14] relates to Influenza A virus. The experiment in a line: Ratio of IC50 for influenza A (A/Montana/02/2009 (H1N1)) virus harboring neuraminidase H275Y mutant to IC50 for influenza A (A/Washington/29/2009 (H1N1)) virus expressing wild type enzyme by NA-star substrate based chemiluminescent assay. The test is classed as functional.
Test [15] deals with Influenza A virus. Briefly: Ratio of IC50 for influenza A (A/Hong Kong/2369/2009 (H1N1)) virus harboring neuraminidase H275Y mutant to IC50 for influenza A (A/Washington/29/2009 (H1N1)) virus expressing wild type enzyme by NA-star substrate based chemiluminescent assay. Format: functional.
The subject of test [16] is Influenza A virus. Briefly: Ratio of IC50 for influenza A (A/North Carolina/02/2009 (H1N1)) virus harboring neuraminidase H275Y mutant to IC50 for influenza A (A/Washington/10/2008 (H1N1)) virus expressing wild type enzyme by MUNANA substrate based fluorometric assay. Format: functional.
For test [17], the system named is Influenza A virus. The experiment in a line: Ratio of IC50 for influenza A (A/Hong Kong/2369/2009 (H1N1)) virus harboring neuraminidase H275Y mutant to IC50 for influenza A (A/Washington/29/2009 (H1N1)) virus expressing wild type enzyme by MUNANA substrate based fluorometric assay. The test is classed as functional.
Test [18] deals with Influenza A virus. The experiment in a line: Ratio of IC50 for influenza A (A/Singapore/57/2009 (H1N1)) virus harboring neuraminidase H275Y mutant to IC50 for influenza A (A/Washington/29/2009 (H1N1)) virus expressing wild type enzyme by MUNANA substrate based fluorometric assay. The test is classed as functional. A digest of the protocol: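 Fluorometric NA inhibition in MES/CaCl2 buffer, pH 6.0. Virus preincubated 30 min at 37°C with ten half-log inhibitor dilutions (0.03–1,000 nM final), then MUNANA (100 μM final) added for 30 min at 37°C. Stopped with 0.1 M glycine in 25% ethanol, pH 10.7. Read at ex 365/em 450 nm. IC50 curve-fitted, mean of ≥3 experiments. Ratio is variant IC50 over wild-type reference IC50.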

Test [19] deals with Influenza A virus. Briefly: Ratio of IC50 for influenza A (A/Singapore/91/2009 (H1N1)) virus harboring neuraminidase H275Y mutant to IC50 for influenza A (A/Washington/29/2009 (H1N1)) virus expressing wild type enzyme by fetuin substrate based colorimetric assay. The test is classed as functional. A digest of the protocol: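 Colorimetric NA inhibition using a virus dilution that gave 0.4–0.8 OD549. Virus preincubated 1 h at 37°C with half-log inhibitor dilutions (0.03–1,000 nM final) in MES/CaCl2 pH 6.0 buffer. Fetuin (5.5 mg/ml final) then added for 18 h at 37°C. Released sialic acid detected by periodate oxidation and thiobarbituric acid, butanol extraction, read at 549 nm. IC50 curve-fitted, ≥2 experiments. Ratio is variant IC50 over wild-type reference IC50.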

Test [20] has as its system Influenza A virus. The experiment in a line: Ratio of IC50 for influenza A (A/Hong Kong/2369/2009 (H1N1)) virus harboring neuraminidase H275Y mutant to IC50 for influenza A (A/Washington/29/2009 (H1N1)) virus expressing wild type enzyme by fetuin substrate based colorimetric assay. The test is classed as functional.

For orientation: IC50 means the concentration at which inhibition is half-maximal. Higher therefore signals lower potency. As to `C/C=C\[C@@H]1C[C@H](C(=O)O)N[C@H]1[C@@H](NC(C)=O)[C@](C)(CCC)OC`, the IC50 in [1] came out at 0.84 nM; in [2] it was 0.91 nM; in test [3], 1.62 nM; in [4], 1.09 nM; in test [5] it was 1.06 nM; in test [6], 2.6 nM. The IC50 in test [7] was determined as 1.76 nM; in [8] it was 1.67 nM; in test [9] it was 2.07 nM; in test [10], 3.56 nM; in [11], 1.58 nM. Besides, the “Ratio IC50” value came out at 1 in test [12]; 1 in test [13]; 6 in test [14]; 3 in [15]; 1 in [16]; 3 in test [17]. For the same compound, the “Ratio IC50” value in test [18] came out at 3; in test [19], 1; in test [20], 3.

On to `CCC(CC)[C@H](NC(C)=O)[C@@H]1[C@H](O)[C@@H](C(=O)O)C[C@H]1NC(=N)N` [PERAMIVIR ANHYDROUS], for which the IC50 in test [1] is 13.8 nM; in [2], 13.1 nM; in [3] it was 12.5 nM; in test [4] it was 9.24 nM; in [5], 11.8 nM; in test [6] it was 197 nM. The IC50 in test [7] is 150 nM; in test [8] it was 128 nM; in [9], 163 nM; in [10] it was 162 nM; in test [11] it was 84.8 nM. For the same compound, the “Ratio IC50” value in test [12] is 1; in test [13] it was 1; in [14], 136; in test [15] it was 66; in test [16], 1; in test [17], 641. Further, the results for the “Ratio IC50” value in test [18], in [19] and in [20] were 609, 1 and 330, respectively.
